{"source": "ChEMBL document CHEMBL4732138", "about": "“Evaluation of the Structure-Activity Relationship of Microtubule-Targeting 1,2,4-Triazolo[1,5-a]pyrimidines Identifies New Candidates for Neurodegenerative Tauopathies” (J Med Chem, 2021)", "key": {"Tubulin (Homo sapiens) [1]": {"target": "T1, Tubulin (Homo sapiens) (UniProt P68371+Q9H4B7+P0DPH7+P68366+Q13509+Q71U36+P04350+Q3ZCM7+P07437+P68363+Q9BQE3+Q6PEY2+Q13885+Q9BVA1+Q9BUF5)", "assay": "Stabilization of microtubules in human QBI293 cells assessed as fold change in alpha tubulin levels at 10 uM after 4 hrs by ELISA relative to DMSO", "format": "cell-based", "summary_of_the_method": "(§1)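 QBI293 cells were grown in DMEM with 10% FBS, 2 mM L-glutamine and penicillin/streptomycin, then plated at 6 × 10^5 cells/well and left overnight. Medium was replaced with fresh medium holding vehicle (DMSO) or compound, and cells were incubated 4 h. Whole-cell extract supernatants were protein-normalized by BCA assay. AcTub and α-tubulin were quantified by ELISA against standard curves. Values are fold-change over DMSO, analysed by one-way ANOVA.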"}, "Tubulin (Homo sapiens) [2]": {"target": "T1, Tubulin (Homo sapiens)", "assay": "Stabilization of microtubules in human QBI293 cells assessed as fold change in acetylated tubulin levels at 1 uM after 4 hrs by ELISA relative to DMSO", "format": "cell-based", "summary_of_the_method": "as §1"}, "Tubulin (Homo sapiens) [3]": {"target": "T1, Tubulin (Homo sapiens)", "assay": "Stabilization of microtubules in human QBI293 cells assessed as fold change in acetylated tubulin levels at 10 uM after 4 hrs by ELISA relative to cevipabulin", "format": "cell-based"}, "[4]": {"assay": "Ratio of drug concentration in brain to plasma in CD-1 mouse at 2.5 mg/kg, ip administered as single cassette dosing and measured after 1 hr", "format": "ADME, organism-based", "settings": "read-out: BPR", "summary_of_the_method": "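Groups of three female CD-1 mice, 2–3 months old, cassette-dosed i.p. with 2–3 compounds at the same time, each at 2.5 mg/kg in DMSO. Euthanised 1 h after dosing. Brain hemispheres homogenised in 10 mM ammonium acetate pH 5.7 (50% w/v). Plasma from blood collected in EDTA and centrifuged 4,500 × g, 10 min, 4 °C. Compound levels measured in both; brain/plasma ratio reported.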"}, "Tubulin (Homo sapiens) [5]": {"target": "T1, Tubulin (Homo sapiens)", "assay": "Stabilization of microtubules in human QBI293 cells assessed as fold change in acetylated tubulin levels at 1 uM after 4 hrs by ELISA relative to cevipabulin", "format": "cell-based"}, "[6]": {"assay": "n-octanol-water distribution coefficient, log D of the compound at pH 7.4 by shake flask method", "format": "physicochemical", "settings": "n-octanol/water, read-out: logD", "summary_of_the_method": "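Distribution coefficient between n-octanol and water at pH 7.4, measured by shake-flask method.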"}, "Tubulin (Homo sapiens) [7]": {"target": "T1, Tubulin (Homo sapiens)", "assay": "Stabilization of microtubules in human QBI293 cells assessed as fold change in acetylated tubulin levels at 10 uM after 4 hrs by ELISA relative to DMSO", "format": "cell-based", "summary_of_the_method": "as §1"}, "Tubulin (Homo sapiens) [8]": {"target": "T1, Tubulin (Homo sapiens)", "assay": "Stabilization of microtubules in human QBI293 cells assessed as fold change in alpha tubulin levels at 1 uM after 4 hrs by ELISA relative to DMSO", "format": "cell-based", "summary_of_the_method": "as §1"}, "Tubulin (Homo sapiens) [9]": {"target": "T1, Tubulin (Homo sapiens)", "assay": "Stabilization of microtubules in human QBI293 cells assessed as decrease in alpha-tubulin levels at 10 uM after 4 hrs by ELISA relative to control", "format": "cell-based", "set-up": "scale not given: the % may be the effect or the level left", "summary_of_the_method": "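QBI293 cells grown in DMEM with 10% FBS, 2 mM L-glutamine and penicillin/streptomycin, plated at 6 × 10^5 cells/well and left overnight. […] Whole-cell extract supernatants protein-normalised by BCA. Total α-tubulin measured by ELISA against standard curves, reported as fold-change over DMSO-treated cells; one-way ANOVA.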"}, "Primary cortical neuron [10]": {"tested_on": "Primary cortical neuron", "assay": "Stabilization of microtubules in Spargue-Dawley rat primary cortical neurons assessed as prevention of microtubule collapse by causing increase in acetyl tubulin levels at 1 uM incubated for 8 hrs in presence of phosphatase inhibitor OA by fluorescence microscopy analysis", "format": "tissue-based", "summary_of_the_method": "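Rat cortical neurons are grown 10 days on coverslips. They are treated 8 h with or without 15 nM okadaic acid, with or without test compound at 1 µM. Axonal acetyl-tubulin is then assessed by immunostaining.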"}, "[11]": {"assay": "Half life in CD-1 mouse plasma at 5 mg/kg, ip administered as single cassette dosing and measured upto 16 hrs", "format": "ADME, organism-based", "summary_of_the_method": "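CD-1 mice, female, 2–3 months old, three per group, given a single i.p. dose of 5 mg/kg dissolved in DMSO. Brain and plasma sampled over 16 h. Plasma is from blood collected in 0.5 M EDTA and spun 10 min at 4,500 × g, 4 °C. Brain hemispheres are sonicated in 10 mM ammonium acetate pH 5.7 (50% w/v). Compound levels are measured in plasma and brain homogenates.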"}, "Primary cortical neuron [12]": {"tested_on": "Primary cortical neuron", "assay": "Stabilization of microtubules in CD-1 mouse primary cortical neurons assessed as prevention of microtubule collapse by causing increase in acetyl tubulin levels at 10 uM incubated for 8 hrs in presence of phosphatase inhibitor OA by ELISA", "format": "tissue-based", "summary_of_the_method": "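Mouse cortical neurons are plated at 6 × 10^5 cells/well and grown 10 days. […] Acetyl-tubulin in homogenates is measured by ELISA.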"}, "Tubulin (Homo sapiens) [13]": {"target": "T1, Tubulin (Homo sapiens)", "assay": "Stabilization of microtubules in human QBI293 cells assessed as increase in acetylated tubulin levels after 4 hrs by ELISA", "format": "cell-based", "summary_of_the_method": "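QBI293 cells are grown in DMEM with 10% FBS, 2 mM L-glutamine and penicillin/streptomycin, plated at 6 × 10^5 cells/well and incubated overnight. […] Acetyl- and total α-tubulin in whole-cell extract supernatants are measured by ELISA against standard curves, with protein by BCA. Values are fold-change over DMSO; AcTub is also given relative to 100 nM cevipabulin positive control. Significance is by one-way ANOVA.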"}, "[14]": {"assay": "Ratio of drug concentration in brain to plasma in CD-1 mouse at 5 mg/kg, ip administered as single cassette dosing and measured after 1 hr", "format": "ADME, organism-based", "settings": "read-out: BPR", "summary_of_the_method": "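Groups of three female CD-1 mice (2–3 months old) received one i.p. dose of 5 mg/kg in DMSO and were euthanized 1 h later. Brain hemispheres were sonicated in 10 mM ammonium acetate, pH 5.7 (50% w/v). Plasma came from blood collected in 0.5 M EDTA, spun 10 min at 4,500 × g, 4 °C. B/P is the ratio of brain to plasma compound concentration.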"}}, "note": "Calls of active or inactive are those of the source. The calls are words filed in the database; no cut-off is given here."}
{"smiles": "CC(C)[C@@H](C)Nc1c(-c2c(F)cc(C#N)cc2F)c(Cl)nc2ncnn12", "values": [{"measurement": "fold change (FC)", "setting": "Tubulin (Homo sapiens) [1]", "value": 0.94}, {"measurement": "fold change (FC)", "setting": "Tubulin (Homo sapiens) [2]", "value": 3.8}, {"measurement": "fold change (FC)", "setting": "Tubulin (Homo sapiens) [3]", "value": 0.69}, {"measurement": "Kp at 1 h", "setting": "[4]", "value": 0.7}, {"measurement": "fold change (FC)", "setting": "Tubulin (Homo sapiens) [5]", "value": 0.62}, {"measurement": "logD", "setting": "[6]", "value": 2.47}, {"measurement": "fold change (FC)", "setting": "Tubulin (Homo sapiens) [7]", "value": 4.28}, {"measurement": "fold change (FC)", "setting": "Tubulin (Homo sapiens) [8]", "value": 0.93}]}
{"smiles": "CC(C)[C@H](Nc1c(-c2c(F)cc(F)cc2F)c(Cl)nc2ncnn12)C(F)(F)F", "values": [{"measurement": "Activity", "setting": "Tubulin (Homo sapiens) [9]", "value": 39, "unit": "%"}]}
{"smiles": "C[C@@H](Nc1c(-c2c(F)cc(C#N)cc2F)c(Cl)nc2ncnn12)C(C)(C)C", "values": [{"measurement": "Activity", "setting": "Primary cortical neuron [10]", "value": "Active"}, {"measurement": "Kp at 1 h", "setting": "[4]", "value": 0.7}, {"measurement": "half-life", "setting": "[11]", "value": 1.8, "unit": "h"}, {"measurement": "Activity", "setting": "Primary cortical neuron [12]", "value": "Active"}, {"measurement": "logD", "setting": "[6]", "value": 2.35}]}
{"smiles": "CC(C)[C@@H](C)Nc1c(-c2c(F)cc(F)cc2F)c(Cl)nc2ncnn12", "values": [{"measurement": "Activity", "setting": "Primary cortical neuron [10]", "value": "Active"}, {"measurement": "Activity", "setting": "Tubulin (Homo sapiens) [13]", "value": "Dose-dependent effect"}, {"measurement": "half-life", "setting": "[11]", "value": 1.1, "unit": "h"}, {"measurement": "Kp at 1 h", "setting": "[14]", "value": 2.7}, {"measurement": "logD", "setting": "[6]", "value": 3.51}]}
{"smiles": "CC(Cc1c(-c2c(F)cc(F)cc2F)c(Cl)nc2ncnn12)C(F)(F)F", "note": "(stereo not drawn)", "values": [{"measurement": "Activity", "setting": "Tubulin (Homo sapiens) [9]", "value": 22, "unit": "%"}, {"measurement": "fold change (FC)", "setting": "Tubulin (Homo sapiens) [1]", "value": 0.78}, {"measurement": "fold change (FC)", "setting": "Tubulin (Homo sapiens) [2]", "value": 2.3}, {"measurement": "fold change (FC)", "setting": "Tubulin (Homo sapiens) [3]", "value": 0.53}, {"measurement": "fold change (FC)", "setting": "Tubulin (Homo sapiens) [5]", "value": 0.53}, {"measurement": "fold change (FC)", "setting": "Tubulin (Homo sapiens) [7]", "value": 2.29}, {"measurement": "fold change (FC)", "setting": "Tubulin (Homo sapiens) [8]", "value": 1.03}]}
{"smiles": "N#Cc1cc(F)c(-c2c(Cl)nc3ncnn3c2N2CCCCCC2)c(F)c1", "values": [{"measurement": "fold change (FC)", "setting": "Tubulin (Homo sapiens) [1]", "value": 0.99}, {"measurement": "fold change (FC)", "setting": "Tubulin (Homo sapiens) [2]", "value": 6.4}, {"measurement": "fold change (FC)", "setting": "Tubulin (Homo sapiens) [3]", "value": 1.82}, {"measurement": "Kp at 1 h", "setting": "[4]", "value": 0.7}, {"measurement": "fold change (FC)", "setting": "Tubulin (Homo sapiens) [5]", "value": 1.04}, {"measurement": "logD", "setting": "[6]", "value": 2.12}, {"measurement": "fold change (FC)", "setting": "Tubulin (Homo sapiens) [7]", "value": 11.2}, {"measurement": "fold change (FC)", "setting": "Tubulin (Homo sapiens) [8]", "value": 0.98}]}
{"smiles": "Fc1cc(F)c(-c2c(Cl)nc3ncnn3c2N2CCCCCC2)c(F)c1", "values": [{"measurement": "fold change (FC)", "setting": "Tubulin (Homo sapiens) [1]", "value": 0.99}, {"measurement": "Activity", "setting": "Tubulin (Homo sapiens) [13]", "value": "Dose-dependent effect"}, {"measurement": "fold change (FC)", "setting": "Tubulin (Homo sapiens) [2]", "value": 4.16}, {"measurement": "fold change (FC)", "setting": "Tubulin (Homo sapiens) [3]", "value": 0.74}, {"measurement": "fold change (FC)", "setting": "Tubulin (Homo sapiens) [5]", "value": 0.45}, {"measurement": "Kp at 1 h", "setting": "[14]", "value": 1.4}, {"measurement": "logD", "setting": "[6]", "value": 3.38}, {"measurement": "fold change (FC)", "setting": "Tubulin (Homo sapiens) [7]", "value": 6.87}, {"measurement": "fold change (FC)", "setting": "Tubulin (Homo sapiens) [8]", "value": 0.99}]}
